High-throughput results from PubChem BioAssay.
Shown are actives, neighbours in structure and some others; about 1% of the full set was active somewhere.
NOD2-RIPK2 inh = NOD2-RIPK2 protein interaction inhibition; O43353; inhibition, % at 4.98 µM; CHO BLA complementation NOD2-RIPK2, CCF4 ratio; 0.38% of 360,000 active; AID 624267; in the data active = inhibition above about 21%
MT stabilize HCS = microtubule stabilization, imaging screen; HeLa tubulin immunostaining HCS, 24 h; share of cells brighter than vehicle mean+2SD; % tubulin-high responders, % at 10 µM; 0.83% of 200,000 active; AID 2205;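 active = plate Z-score above 3 for both tubulin-high and condensed-nucleus cell shares, with cell loss under 80%, at 10 µM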;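 note: anti alpha tubulin signal scored within the nucleus-defined area of each cell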
TLR4-MyD88 BLA = blocks binding of human TLR4 to MyD88; O00206+Q99836; HeLa CL3-4 TLR4/MyD88 BLA complementation, FRET ratio; inhibition, % at 8.4 µM; 0.18% of 200,000 active; AID 861; in the data active = inhibition above about 25%
b-catenin transl = beta-catenin nuclear translocation modulation | nuclear translocation activity, % at 5 µM | HeLa beta-catenin nuclear translocation, immunofluorescence imaging | 0.3% of 190,000 active | AID 1665;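 active = nuclear translocation activity above 50% at 5 µM, with a well cell count of 50 or more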;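 note: per-cell ratio of nuclear to cytoplasmic median beta-catenin stain intensity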
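Test system: human HeLa cells, native beta-catenin. Compound dosing: 5 µM primary single dose, 0.1% DMSO, 0.02–20 µM confirmation series. Incubation: compound exposure 24 h at 37°C. Detection: beta-catenin immunostaining with DAPI counterstain, 20x imaging, 6 fields/well. Read-out basis: Nuclear/cytoplasmic beta-catenin signal ratio, % activation.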
Hsp70 activator = Hsp70 transcriptional activation, primary screen; HeLa Hsp70 promoter luciferase reporter, luminescence; scaled: vehicle 0, proteasome-inhibitor control 100%; activation, % at 10 µM; 0.04% of 200,000 active; AID 1203;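 active = activation above the mean across all tested compounds plus 3 SD, cutoff set per campaign, cut at about 5.5% in these data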
TLR9-MyD88 inh = TLR9-MyD88 interaction inhibition | CHO BLA complementation TLR9-MyD88, CCF4 FRET ratio | inhibition, % at 4.98 µM | AID 504734 | 0.21% of 340,000 active | Q9NR96+Q99836;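 active = inhibition above the mean over all tested compounds plus 3 SD, cut at about 21% in these data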
Each line names hits and unclear results; the compound was inactive in the other large screens.

O=c1cnc2ccccc2n1Cc1ccccc1	none (no result: MT stabilize HCS, TLR4-MyD88 BLA, b-catenin transl, Hsp70 activator)
COc1ccc(/C=C/C(=O)NC(=S)NNC(=O)c2ccco2)cc1OC	none (no result: MT stabilize HCS, TLR4-MyD88 BLA, Hsp70 activator)
COc1cccc(C2=CC(c3ccc(C)cc3)n3ncnc3N2)c1 (stereo unspecified)	none (no result: NOD2-RIPK2 inh, b-catenin transl, TLR9-MyD88 inh)
Cc1cccc(NC(=O)Oc2ccc(Cl)c3cccnc23)c1	none (no result: MT stabilize HCS, TLR4-MyD88 BLA, b-catenin transl, Hsp70 activator)
CCc1nn(-c2cc(Cl)ccc2OC)c2c1C(=O)CCC2	MT stabilize HCS 27
CCC1=Nc2cc(C(=O)NCCCOC)ccc2Sc2ccccc21	MT stabilize HCS 25 (no result: b-catenin transl)
O=C(N/N=C/c1ccccc1Cl)c1n[nH]c2c1CCCC2	none
Cc1c(C(=O)N(C)Cc2nc3ccccc3c(=O)[nH]2)oc2ccccc12	none (no result: MT stabilize HCS, TLR4-MyD88 BLA, b-catenin transl, Hsp70 activator)
Cc1ccc(Nc2c([N+](=O)[O-])c(=O)oc3ccccc23)cc1	none
COc1ccc(OC)c(NC(=O)COc2cc(O)c3c(c2)OC(C)(C)CC3=O)c1	none (no result: MT stabilize HCS, TLR4-MyD88 BLA, b-catenin transl, Hsp70 activator, TLR9-MyD88 inh)
O=C1NC(=Nc2ccccc2)S/C1=C\C=C\c1ccco1	MT stabilize HCS 17
CC(C)(C)CCN1CCC(CN2CCNC2=S)CC1	none (no result: MT stabilize HCS, TLR4-MyD88 BLA, b-catenin transl, Hsp70 activator)
COCCCNC1=C(Cl)C(=O)c2ccccc2C1=O	none (no result: MT stabilize HCS, TLR4-MyD88 BLA, Hsp70 activator)
C=CCn1c(CSc2ccccc2[N+](=O)[O-])n[nH]c1=S	none (no result: MT stabilize HCS, TLR4-MyD88 BLA, b-catenin transl, Hsp70 activator)
O=C1NC(=Nc2ccccc2)S/C1=C/c1cccs1	none
O=C(CCn1cnc(-c2ccccc2)c1-c1ccccc1)N/N=C/c1ccc(O)cc1	MT stabilize HCS 23
COC(=O)CSC1=C(C#N)C(c2ccc(C)o2)CC(=O)N1 (stereo unspecified)	MT stabilize HCS 17
O=C(O)Cc1cn(Cc2ccc(F)cc2)c2ccccc12	none
N#Cc1c(N)nc2c(c1-c1ccc3c(c1)OCO3)CCc1ccccc1-2	MT stabilize HCS 26
NC(=O)NC(CC(=O)NNC(=O)c1cccs1)c1ccc(Cl)cc1 (stereo unspecified)	none (no result: MT stabilize HCS, TLR4-MyD88 BLA, b-catenin transl, Hsp70 activator)
COc1ccccc1-n1c(CNC(=O)c2cccc([N+](=O)[O-])c2C)n[nH]c1=S	none (no result: b-catenin transl)
O=C(N/N=C/C(Br)=C/c1ccccc1)c1n[nH]c2c1CCC2	b-catenin transl 161
Cc1nc(C(F)(F)F)ccc1C(=O)N1CCC1(C)C(=O)NCc1ccc(Cl)cc1 (stereo unspecified)	none (no result: MT stabilize HCS, TLR4-MyD88 BLA, b-catenin transl, Hsp70 activator, TLR9-MyD88 inh)
NC(=O)NC(=O)c1nccnc1C(=O)O	none (no result: MT stabilize HCS, TLR4-MyD88 BLA, Hsp70 activator)
O=C(c1cccc(S(=O)(=O)N2CCc3ccccc32)c1)N1CCN(c2ccccc2)CC1	none (no result: MT stabilize HCS, TLR4-MyD88 BLA, b-catenin transl, Hsp70 activator)
Cc1ccc2c(c1)c1c(n2CC(O)CNC2CCCCC2)CCCC1 (stereo unspecified)	MT stabilize HCS 36
CC1=Nc2cc(C(=O)NCCCOC(C)C)ccc2Sc2ccccc21	MT stabilize HCS 24
COc1cc2nc(SCc3c(C)noc3C)n(CCC3=CCCCC3)c(=O)c2cc1OC	MT stabilize HCS 38
COc1ccc(C2=NOC(C(=O)NCc3ccc(F)cc3)C2)cc1 (stereo unspecified)	b-catenin transl 65
Cn1c(=O)c2c(nc(CN3CCC(C(N)=O)CC3)n2CCc2ccccc2)n(C)c1=O	b-catenin transl 114
O=S(=O)(C/C(=C/CO)S(=O)(=O)c1ccccc1)c1ccccc1	Hsp70 activator 15
CCc1ccc(C2=CC(c3cc(Br)ccc3F)n3ncnc3N2)cc1 (stereo unspecified)	NOD2-RIPK2 inh 38, MT stabilize HCS 30, TLR9-MyD88 inh 29
Cc1ccc(N=Nc2c(N)[nH]n3c(=O)c4c(nc23)CCCC4)cc1	MT stabilize HCS 24 (no result: NOD2-RIPK2 inh, TLR9-MyD88 inh)
CCC1=Nc2cc(C(=O)NCc3ccco3)ccc2Sc2ccc(C)cc21	b-catenin transl 74
Cc1ccccc1C(=O)N1CCN(c2ccccn2)CC1	none
Cc1cccc(-n2c(CNC(=O)c3cccc([N+](=O)[O-])c3C)n[nH]c2=S)c1	MT stabilize HCS 14
CCCC(=O)Nc1nc(C)c(-c2csc(Nc3cc(OC)ccc3OC)n2)s1	none
